Results on 15 compounds are retold here after ChEMBL document CHEMBL4152379, “Discovery of Pyrrolidine Sulfonamides as Selective and Orally Bioavailable Antagonists of Transient Receptor Potential Vanilloid-4 (TRPV4)” (J Med Chem, 2018).

The target of series [1] is Transient receptor potential cation channel subfamily V member 4 (Homo sapiens, UniProt Q9HBA0). As to the kind of experiment: Antagonist activity at human TRPV4 expressed in BHK/AC9 or HEK MSR2 cells assessed as inhibition of GSK634775-induced Ca2+ flux pre-incubated for 10 mins before agonist addition by FLIPR assay.
Transient receptor potential cation channel subfamily V member 4, sequence (Q9HBA0 whole entry): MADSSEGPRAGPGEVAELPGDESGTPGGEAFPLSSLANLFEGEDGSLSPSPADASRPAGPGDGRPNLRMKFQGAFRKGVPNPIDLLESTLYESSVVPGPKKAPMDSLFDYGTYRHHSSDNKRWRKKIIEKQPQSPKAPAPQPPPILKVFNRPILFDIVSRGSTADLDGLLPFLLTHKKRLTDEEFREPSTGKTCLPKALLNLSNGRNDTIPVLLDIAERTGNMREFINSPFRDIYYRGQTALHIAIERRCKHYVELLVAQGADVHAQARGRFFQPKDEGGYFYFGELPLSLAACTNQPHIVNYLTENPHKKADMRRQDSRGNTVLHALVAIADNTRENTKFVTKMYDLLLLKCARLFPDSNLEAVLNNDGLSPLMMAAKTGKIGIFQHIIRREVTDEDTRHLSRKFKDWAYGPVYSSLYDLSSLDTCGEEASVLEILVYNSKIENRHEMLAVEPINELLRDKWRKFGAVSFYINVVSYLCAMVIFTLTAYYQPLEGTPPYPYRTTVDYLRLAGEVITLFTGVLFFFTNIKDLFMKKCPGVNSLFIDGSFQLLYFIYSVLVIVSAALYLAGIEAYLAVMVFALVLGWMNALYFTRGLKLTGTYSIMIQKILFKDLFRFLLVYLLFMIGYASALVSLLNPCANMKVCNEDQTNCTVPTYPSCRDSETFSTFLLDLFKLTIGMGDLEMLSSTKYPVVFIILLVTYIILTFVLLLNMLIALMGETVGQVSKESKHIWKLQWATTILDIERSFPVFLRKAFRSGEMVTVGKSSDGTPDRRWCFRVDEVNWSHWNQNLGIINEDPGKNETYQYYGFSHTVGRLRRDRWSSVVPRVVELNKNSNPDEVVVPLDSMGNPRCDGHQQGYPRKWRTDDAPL
The nature of series [2]: Aqueous solubility of the compound. The series is classed as physicochemical. Particulars: buffer.
Series [3] can be described thus: Clearance in iv dosed Sprague-Dawley rat. The series is classed as ADME, organism-based. The following applies: in vivo. The method in brief: (§1)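 Male Sprague-Dawley rats with femoral vein, femoral artery and gastric catheters; noncrossover design, 2 rats per route; cassette dosing of up to five compounds. i.v. target 1 mg/kg in 5% DMSO/20% Cavitron (pH 4), infused over 30 min. Oral gastric bolus target 2 mg/kg in 5% DMSO/6% Cavitron (pH 4). Plasma sampled to 24 h and measured by HPLC−MS/MS. Noncompartmental analysis; F from dose-normalized AUC(0−∞) relative to mean i.v. AUC.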

For series [4], the species on record is Rattus norvegicus. As to the kind of experiment: Unbound clearance in Sprague-Dawley rat. The series is classed as ADME, organism-based. The following applies: in vivo.
Series [5] is described as follows: MRT in iv dosed Sprague-Dawley rat. The series is classed as ADME, organism-based. The following applies: in vivo. Put shortly:
as §1

Series [6] in a line: Oral bioavailability in Sprague-Dawley rat. Type of series: ADME, organism-based. The following applies: in vivo. The method in brief:
as §1

Series [7] in a line: Fraction unbound in Sprague-Dawley rat plasma. Type of series: ADME, cell-free.
Series [8] in a line: Lipophilicity, log D of the compound by chromatography. The series is classed as physicochemical.
Series [9] in a line: Steady state plasma concentration in Sprague-Dawley rat at 0.03 mg/kg, iv dosed via bolus dose followed by iv infusion at 0.6 ug/kg/min for 60 mins. Type of series: ADME, organism-based. Particulars: in vivo, 1 h.
Series [10] is described as follows: Steady state plasma concentration in Sprague-Dawley rat at 0.08 mg/kg, iv dosed via bolus dose followed by iv infusion at 1.7 ug/kg/min for 60 mins. Type of series: ADME, organism-based. Particulars: in vivo, 1 h.
A short description of series [11]: Steady state plasma concentration in Sprague-Dawley rat at 0.23 mg/kg, iv dosed via bolus dose followed by iv infusion at 5.1 ug/kg/min for 60 mins. Type of series: ADME, organism-based. The following applies: in vivo, 1 h.
The subject of series [12] is Rattus norvegicus. As to the kind of experiment: In vivo antagonist activity at TRPV4 in iv dosed Sprague-Dawley rat assessed as inhibition of GSK1016790A-induced reduction in mean arterial pressure at 0.03 to 0.23 mg/kg, iv dosed via bolus dose followed by iv infusion at 0.6 to 5.1 ug/kg/min for 60 mins. Type of series: functional, organism-based. The method in brief:
(§2)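 Sprague-Dawley rats given an i.v. bolus loading dose, then a 60 min continuous i.v. infusion to reach steady-state plasma exposure. Challenged with GSK1016790A at 10 μg/kg/min by 10 min i.v. infusion. Mean arterial pressure and lung wet weight/body weight ratio recorded. Mean ± SEM; comparisons by ANOVA with Dunnett's or Bonferroni post hoc tests.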

Series [13] deals with Rattus norvegicus. As to the kind of experiment: In vivo antagonist activity at TRPV4 in iv dosed Sprague-Dawley rat assessed as inhibition of GSK1016790A-induced increase in lung wet weight by measuring lung weight/body weight ratio in at 0.03 to 0.23 mg/kg, iv dosed via bolus dose followed by iv infusion at 0.6 to 5.1 ug/kg/min for 60 mins. Type of series: functional, organism-based. The method in brief:
as §2

In series [14] the test system is Rattus norvegicus. As to the kind of experiment: In vivo antagonist activity at TRPV4 in iv dosed Sprague-Dawley rat assessed as inhibition of GSK1016790A-induced reduction in mean arterial pressure at 0.23 mg/kg, iv dosed via bolus dose followed by iv infusion at 5.1 ug/kg/min for 60 mins. The series is classed as functional. Put shortly:
as §2

In series [15] the test system is Rattus norvegicus. The experiment in a line: In vivo antagonist activity at TRPV4 in iv dosed Sprague-Dawley rat assessed as inhibition of GSK1016790A-induced increase in lung wet weight by measuring lung weight/body weight ratio in at 0.23 mg/kg, iv dosed via bolus dose followed by iv infusion at 5.1 ug/kg/min for 60 mins. Type of series: functional. The method in brief: as §2

pIC50: −log10 of the molar value. In brackets after ≈: the same amount, converted by molar mass.

On to `N#Cc1ccc(O[C@H]2CN(S(=O)(=O)c3ccc(Cl)cc3Cl)C[C@H]2CO)cc1F` (racemic), for which the pIC50 in series [1] is 7.30.
For `N#Cc1ccc(O[C@H]2CN(S(=O)(=O)c3ccc(Cl)cc3Cl)C[C@@H]2CO)cc1F` (racemic), in series [1], the pIC50 was 6.70.
For `N#Cc1ccc(OCC2(O)CCN(S(=O)(=O)c3ccc(Cl)cc3Cl)CC2)cc1F`, the solubility in [2] turned out to be 7.5 µM (≈ 3.44 µg/mL). The same compound returned a clearance in series [3] of 19 mL/min/kg. Moreover, in [4], the CL free was found to be 1461 mL/min/kg. In addition, in series [5], the MRT is 1.5 h. In series [6], the bioavailability was determined as 56%. In [7], this compound yielded an unbound share (fraction unbound) of 0.013. This compound showed a chromatographic logD in [8] of 6.3. The pIC50 in series [1] is 6.89.
With `N#Cc1ccc(O[C@H]2CN(S(=O)(=O)c3ccc(Cl)cc3Cl)C[C@@H]2O)cc1F` (racemic), the pIC50 in series [1] was 7.40.
For the compound `N#Cc1ccc(OC[C@@]2(O)CN(S(=O)(=O)c3ccc(Cl)cc3Cl)C[C@@H]2O)cc1F` (racemic), in series [1], the pIC50 is 6.82.
Consider `N#Cc1ccc(OCC2(O)CN(S(=O)(=O)c3ccc(Cl)cc3Cl)C2)cc1F`, for which, in series [1], the pIC50 is 7.30.
On to `N#Cc1ccc(OCC2CCN(S(=O)(=O)c3ccc(Cl)cc3Cl)CC2)cc1F`, for which the pIC50 in series [1] was 5.20.
`N#Cc1ccc(OC2CCN(S(=O)(=O)c3ccc(Cl)cc3Cl)C2)cc1F` (racemic): the negative-log IC50 (pIC50) in [1] is 6.49.
On the same count and under the same terms, the figure for `N#Cc1ccc(OCC2(O)CCN(S(=O)(=O)c3ccc(Cl)cc3Cl)C2)cc1F` (racemic) is 6.82.
Regarding `N#Cc1ccc(O[C@H]2CN(S(=O)(=O)c3ccc(C(F)(F)F)cc3C#N)C[C@@]2(O)CO)cc1F`, in [2], the solubility was 90 µM (≈ 43.7 µg/mL). Besides, the clearance in [3] amounted to 82 mL/min/kg. The same compound yielded a CL free in series [4] of 1400 mL/min/kg. Further, the MRT in series [5] stood at 0.8 h. The compound further showed a bioavailability in [6] of 72%. This compound also gave a fraction unbound in series [7] of 0.049. In addition, the Cpss in series [9] was determined as 30 nM; in series [10], 40 nM; in series [11] it was 90 nM. Besides, the inhibition result in series [12] and in series [13] was “Dose-dependent effect” each time. Further, the “inhibition (INH)” value in series [14] and in [15] was 100% in each case. Further, the chromatographic logD in series [8] stood at 4.6. Further, in [1], the pIC50 was 9.00.
Take `N#Cc1ccc(OC[C@@H]2CN(S(=O)(=O)c3ccc(Cl)cc3Cl)C[C@H]2O)cc1F` (racemic): the negative-log IC50 (pIC50) in [1] was 6.00.
As to `N#Cc1ccc(O[C@H]2CN(S(=O)(=O)c3ccc(Cl)cc3Cl)C[C@]2(O)CO)cc1F` (racemic), the pIC50 in series [1] is 7.00.
Consider `N#Cc1ccc(OC[C@H]2CN(S(=O)(=O)c3ccc(Cl)cc3Cl)C[C@H]2O)cc1F` (racemic), for which the pIC50 in series [1] is 5.82.
For `N#Cc1ccc(O[C@H]2CN(S(=O)(=O)c3ccc(Cl)cc3Cl)C[C@H]2O)cc1F` (racemic), the negative-log IC50 (pIC50) in series [1] is 7.00.
`N#Cc1ccc(O[C@H]2CN(S(=O)(=O)c3ccc(Cl)cc3Cl)C[C@@]2(O)CO)cc1F` (racemic): in [1], the negative-log IC50 (pIC50) was 8.40.

What is called pIC50 is the negative decadic logarithm of the IC50, by convention in mol/L. In general, solubility refers to how much of the substance goes into solution per volume. The low end stands for a poorly soluble substance, the high end for a readily soluble substance. As usually defined, the clearance is the rate of elimination divided by the concentration. A word on the MRT: it is the average time that molecules of a dose stay in the body. In general, bioavailability refers to the share of a dose that reaches the circulation, judged against a reference dose that is usually intravenous. Read a high bioavailability as good availability. By fraction unbound is commonly meant free concentration divided by total concentration. Lower therefore signals extensive binding. One may read the chromatographic logD as a lipophilicity value derived from retention on a column. A high value points to a more lipophilic compound.
